Test results published in ChEMBL document CHEMBL1126583, “Potent quinoxaline-spaced phosphono alpha-amino acids of the AP-6 type as competitive NMDA antagonists: synthesis and biological evaluation” (J Med Chem, 1993).

Experiments:
Glutamate NMDA receptor [1] = assay: Tested for binding affinity against NMDA receptor, from rat synaptic membrane, using [3H]-CPP as the radioligand.
Summary of the method: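 Rat whole-brain crude synaptic membranes, Triton X-100 treated and frozen at -70 °C; 0.2–0.5 mg protein incubated 15 min at 23 °C with 8 nM [3H]CPP in 50 mM Tris HCl pH 7.6. Nonspecific binding defined with 1.0 mM NMDA. Bound ligand separated by centrifugation and counted by scintillation. Triplicates, 5–10 concentrations; IC50 with 95% confidence limits.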

Glutamate NMDA receptor [2] = assay: Tested for binding affinity against NMDA receptor, from rat synaptic membrane, using [3H]TCP as the radioligand.
Summary of the method: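 Stimulated binding assay on rat whole-brain synaptic membranes in 5.0 mM Tris HCl pH 7.4. […] 100 μM MK-801 defines nonspecific binding. Filtration through PEI-soaked glass-fiber filters, then scintillation counting. Triplicates, 5–10 concentrations; IC50 with 95% confidence limits.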

Glutamate NMDA receptor [3] = assay: Tested for binding affinity against NMDA receptor, from rat synaptic membrane, using [3H]glycine as the radioligand.
Summary of the method: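 Rat whole-brain synaptic membranes washed and resuspended in 50 mM Tris citrate. Separation by centrifugation, then scintillation counting.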

Row | Compound | IC50 (Glutamate NMDA receptor [1]) | IC50 (Glutamate NMDA receptor [2]) | IC50 (Glutamate NMDA receptor [3])
1 | NC(Cc1nc2ccccc2nc1CCP(=O)(O)O)C(=O)O (configuration not stated) | > 1000 nM | – | –
2 | Cc1cc2nc(CC(N)C(=O)O)c(CP(=O)(O)O)nc2cc1C (configuration not stated) | 22.3 nM | 16400 nM | –
3 | NC(Cc1nc2cc3ccccc3cc2nc1CP(=O)(O)O)C(=O)O (configuration not stated) | 6.5 nM | 5600 nM | –
4 | NC(Cc1nc2cc(F)c(F)cc2nc1CP(=O)(O)O)C(=O)O (configuration not stated) | 166 nM | – | –
5 | NC(Cc1nc2ccc(Cl)cc2nc1CP(=O)(O)O)C(=O)O (configuration not stated) | 38 nM | 13900 nM | 1800 nM
6 | NC(Cc1nc2cc(Cl)ccc2nc1CP(=O)(O)O)C(=O)O (configuration not stated) | 24 nM | 8600 nM | > 100000 nM
7 | CCOC(=O)C(N)Cc1nc2ccccc2nc1CP(=O)(O)O (configuration not stated) | > 1000 nM | – | –
8 | COc1cc2nc(CC(N)C(=O)O)c(CP(=O)(O)O)nc2cc1OC (configuration not stated) | 832 nM | – | –
9 | NC(Cc1nc2c(Cl)ccc(Cl)c2nc1CP(=O)(O)O)C(=O)O (configuration not stated) | 245 nM | – | –
10 | O=C(O)C1CN(CCCP(=O)(O)O)CCN1 (configuration not stated) | 113 nM | – | > 100000 nM
11 | NC(Cc1nc2ccccc2nc1/C=C/P(=O)(O)O)C(=O)O (configuration not stated) | > 1000 nM | – | –
12 | NC(Cc1cc2nccnc2cc1CP(=O)(O)O)C(=O)O (configuration not stated) | > 1000 nM | – | –
13 | NC(Cc1nc2cc(Cl)c(Cl)cc2nc1CP(=O)(O)O)C(=O)O (configuration not stated) | 3.4 nM | 11700 nM | 610 nM
14 | NC(Cc1nc2ccccc2nc1CP(=O)(O)O)C(=O)O (single isomer, unassigned; (+)) | > 1000 nM | – | –
15 | NC(Cc1nc2ccccc2nc1CP(=O)(O)O)C(=O)O (stereo in doubt; 7) | 119 nM | 28000 nM | 4700 nM
16 | NC(Cc1nc2ccccc2nc1CP(=O)(O)O)C(=O)O (stereo in doubt; 9) | 29.3 nM | 21000 nM | –
17 | NC(CCCCCP(=O)(O)O)C(=O)O (configuration not stated) [AP-7] | – | 302000 nM | –
18 | O=C(O)[C@@H]1C[C@H](CP(=O)(O)O)CCN1 [SELFOTEL] | 28 nM | 22400 nM | > 100000 nM
